Screening data: PubChem BioAssay, several laboratories
Mot1-301 SUMO: blocks SUMOylation pathway, rescuing yeast Mot1-301 growth; S. cerevisiae Mot1-301 growth rescue, ATP luminescence, 38.5C; percent above DMSO median, 100 means doubled; growth rescue, % at 18.8 µM; 320,000 tested, 1% active;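 active = every valid replicate shows activation above 250% relative to neutral control wells; inactive = the rest, any valid replicate at or below 250%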;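 also: OY570 slx delta 5 strain wells were the positive control but not used for scaling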
PolyA inh: inhibitors of polyadenylation in S. cerevisiae; S. cerevisiae SKY197-pL101 polyadenylation reporter, beta-gal luminescence; efflux-impaired pdr1/pdr3 knockout yeast; score 100 = 6 SD above DMSO; activity score, % at 12 µM; 300,000 tested, 0.02% active;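 active = lowest replicate activity score at least 50, where 100 means six control SD above control mean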;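 also: yeast exposed to compound for 9 h at 30 °C; higher score means more reporter readthrough which indicates perturbed polyadenylation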
VIM-2 inhibitor: blocks Pseudomonas aeruginosa VIM-2 metallo-beta-lactamase | inhibition, % at 5.6 µM | 290,000 tested, 0.89% active | AID 1527 | purified VIM-2, nitrocefin hydrolysis, epi-absorbance fluorescence;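 active = inhibition above the mean of all tested compounds plus 3 SD, cutoff set per screening run, cut at about 7.5% in these data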;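 also: red hydrolysis product quenches plate fluorescence so inhibitors raise well fluorescence; 0% = enzyme with DMSO and 100% = DMSO without enzyme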
NALP1 yeast inh: NALP1 inhibition; 280,000 tested, 0.61% active; AID 2071; S. cerevisiae NALP1/ASC/caspase-1 growth, X-gal OD620, 72 h; inhibition, % at 10 µM; in the data active = inhibition mostly above about 24%, no sharp cut-off; inactive = mostly below about 32%
NLRP3 yeast inh: NALP3 inhibition in yeast. Yeast reconstituted NLRP3/ASC/caspase-1, beta-gal luminescence, 24 h. inhibition, % at 10 µM. 330,000 tested, 0.39% active. AID 2825;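 active = inhibition of 50% or more; inactive = inhibition below 50%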;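 also: plate controls were induced DMSO wells for no effect and uninduced yeast grown without galactose for full effect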
IMP-1 inh: inhibitors of Pseudomonas aeruginosa IMP-1 metallo-beta-lactamase; purified IMP-1, nitrocefin hydrolysis, epi-absorbance fluorescence; inhibition, % at 5.6 µM; 290,000 tested, 0.45% active; AID 1556;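 active = inhibition above the mean plus 3 SD of all compounds in the same screening run, cut at about 4.5% in these data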;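 also: 0% = IMP-1 with DMSO and 100% = DMSO wells lacking enzyme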
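Test system: recombinant IMP-1 enzyme, purified / Medium: HEPES buffer pH 7.1 with ZnSO4 and Brij 35 / Doses: single dose, 5.6 µM / Times: 25 °C, 15 min preincubation, 25 min reaction / Detection: Epi-absorbance via hydrolysed-nitrocefin quenching of white-plate fluorescence, 480/530 nm, EDTA stop / Evaluation: percent inhibition from optical density relative to buffer-blank wells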
* = called active by the depositor. The list is not random: actives were taken first. Their share in the collection is about 2.9%.

Results for Cc1ccccc1C1=NC(C(F)(F)F)(C(F)(F)F)c2c(n(C)c(=O)n(C)c2=O)N1 ?
Mot1-301 SUMO: 10; PolyA inh: -5; VIM-2 inhibitor: -1; NALP1 yeast inh: 30; NLRP3 yeast inh: 18; IMP-1 inh: -1

How did C/C(=N\S(=O)(=O)c1ccc(C)cc1)NC(=S)Nc1ccc(C)cc1 do in these assays?
PolyA inh: -23; VIM-2 inhibitor: 1; NALP1 yeast inh: 15; NLRP3 yeast inh: 19; IMP-1 inh: -1

What do the screens show for `O=C(CCCSc1nnc(-c2cccs2)n1CC1CCCO1)c1ccccc1` (stereo not drawn)?
Mot1-301 SUMO: -5; PolyA inh: 3; VIM-2 inhibitor: 9.7*; NALP1 yeast inh: -4; NLRP3 yeast inh: -9; IMP-1 inh: -8

Results for CC(C)N(Cc1ccccc1)C(=O)CN1C(=O)NC2(CCCC2)C1=O ?
Mot1-301 SUMO: 1; NLRP3 yeast inh: 19

What do the screens show for `O=C1/C(=C/c2cccs2)CCC/C1=C\c1cccs1`?
Mot1-301 SUMO: 24; PolyA inh: -11; VIM-2 inhibitor: -2; NALP1 yeast inh: 12; NLRP3 yeast inh: 28; IMP-1 inh: 5.6*

Results for CC(C)CCNC(=O)NC(=O)COc1ccccc1C#N ?
Mot1-301 SUMO: -6; PolyA inh: 17; VIM-2 inhibitor: -1; NALP1 yeast inh: -5; NLRP3 yeast inh: 14; IMP-1 inh: 5.4*

Results for CCCN1CCN(CCCNC(=O)c2ccc3c(Cl)c4c(nc3c2)CCCC4)CC1 ?
Mot1-301 SUMO: 7; PolyA inh: -20; VIM-2 inhibitor: 8.4*; NALP1 yeast inh: 18; NLRP3 yeast inh: 14; IMP-1 inh: -3

What do the screens show for `Cc1c(CC(=O)N[C@@H](C)C(=O)O)c(=O)oc2cc3occ(-c4ccccc4)c3cc12`?
Mot1-301 SUMO: 3; PolyA inh: 6; VIM-2 inhibitor: -1; NALP1 yeast inh: -3; NLRP3 yeast inh: 5; IMP-1 inh: -1

What do the screens show for `CCc1cc2c3c(c1)C1(C(=O)N3C(C)(C)CC2C)C(C#N)=C(N)N2C(=C1C#N)Nc1ccccc12` (stereo not drawn)?
Mot1-301 SUMO: 608*; PolyA inh: 4; VIM-2 inhibitor: -2; NALP1 yeast inh: 39; NLRP3 yeast inh: 6; IMP-1 inh: -3

Results for CC(=O)N1N=C(c2cccc([N+](=O)[O-])c2)OC1(C)c1cccs1 (stereo not drawn) ?
Mot1-301 SUMO: 349; PolyA inh: -22; VIM-2 inhibitor: -2; NALP1 yeast inh: -19; NLRP3 yeast inh: 12; IMP-1 inh: -4

Results for COCCNC(=O)CSc1ccccc1C(=O)NCC1CCCCC1 ?
Mot1-301 SUMO: active; PolyA inh: -5; VIM-2 inhibitor: -3; NALP1 yeast inh: -2; NLRP3 yeast inh: 19; IMP-1 inh: -2

How did CO/N=C(/C(=O)N[C@@H]1C(=O)N2C(C(=O)O)=CCS[C@H]12)c1cnc(N)s1 do in these assays?
Mot1-301 SUMO: 1; PolyA inh: -12; VIM-2 inhibitor: 0; NALP1 yeast inh: 4; IMP-1 inh: 0

What do the screens show for `N#Cc1ccc(OCC(=O)NCCc2ccccn2)cc1`?
Mot1-301 SUMO: 91; PolyA inh: -1; VIM-2 inhibitor: -3; NALP1 yeast inh: 36*; NLRP3 yeast inh: 6; IMP-1 inh: -6

Results for NC(=O)SC/C(=N\S(=O)(=O)c1ccccc1)Nc1ccccc1 ?
Mot1-301 SUMO: 14; VIM-2 inhibitor: -3; NALP1 yeast inh: 9; NLRP3 yeast inh: 1; IMP-1 inh: -3

What do the screens show for `CCCCCCn1c(=O)c(-c2ccccc2)c(O)c2ccccc21`?
Mot1-301 SUMO: 27; PolyA inh: -21; VIM-2 inhibitor: 1; NALP1 yeast inh: 12; NLRP3 yeast inh: 22; IMP-1 inh: -1

What do the screens show for `Cc1ccccc1C(=O)N1CCN(C(c2ccccc2)c2ccccc2)CC1`?
Mot1-301 SUMO: 8; PolyA inh: -20; VIM-2 inhibitor: -2; NALP1 yeast inh: 19; NLRP3 yeast inh: -1; IMP-1 inh: 33*

What do the screens show for `COc1ccc2ccccc2c1C(=O)/C=C\c1ccoc1`?
Mot1-301 SUMO: 250; PolyA inh: -11; VIM-2 inhibitor: -2; NALP1 yeast inh: 51; NLRP3 yeast inh: 36; IMP-1 inh: 6.6*
